# Test results: the M2OR odorant receptor database
# Target: T1, OR2W1 (Homo sapiens) (UniProt Q9Y3N9)
# T1 sequence (whole entry): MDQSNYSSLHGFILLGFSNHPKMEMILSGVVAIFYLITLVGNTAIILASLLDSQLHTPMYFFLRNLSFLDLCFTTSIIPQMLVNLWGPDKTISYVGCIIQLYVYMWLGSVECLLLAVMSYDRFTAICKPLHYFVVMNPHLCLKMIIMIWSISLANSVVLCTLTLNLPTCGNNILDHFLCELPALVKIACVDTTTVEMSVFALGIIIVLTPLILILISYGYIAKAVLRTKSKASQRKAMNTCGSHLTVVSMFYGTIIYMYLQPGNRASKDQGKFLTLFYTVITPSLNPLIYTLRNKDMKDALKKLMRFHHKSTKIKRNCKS
# Settings: stereoisomer not certain
# How it was run: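 Each entry records the cell line, G-protein, co-transfected protein and tags used. Methods varied with the source, often transient luciferase assays in mammalian cell lines. A receptor–molecule pair is called responsive (active) if the original authors judged its signal statistically different from baseline and non-responsive (inactive) otherwise.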
row,Structure (SMILES),odorant receptor agonist call
1,COc1cccc(OC)c1O,inactive
2,CC(=O)CC(C)(C)S,inactive
3,CC(=O)C(C)C(C)=O,inactive
4,CCOC(=O)CCC(C)C,active
5,CC(=O)CC(=O)CC(C)C,active
6,CCC(C)C=O (stereo not given),inactive
7,C=Cc1ccc(O)c(OC)c1,inactive
8,CC(=O)Oc1ccccc1,inactive
9,CC(C)CCCCCCCCCCC=O,inactive
10,CSCCC=O,inactive
11,CCCCC(C)=O,active
12,CC(C)CO,inactive
13,CCCC(=O)C(C)=O,active
14,CC(C)CCO,inactive
15,O=C(c1ccccc1)c1ccccc1,active
16,CCC(C)c1nccnc1OC (stereo not given),inactive
17,Cc1occc(=O)c1O,inactive
18,CCCCC(CC)CCC(=O)O (stereo not given),inactive

row,Structure (SMILES),odorant receptor agonist call
1,O=C(O)C=Cc1ccc(O)cc1,inactive
2,COc1ccc2ccc(=O)oc2c1,inactive
3,C=CCSC,inactive
4,CC(=O)C(C)O (stereo not given),inactive
5,CCCCC(C)CCC(=O)O (stereo not given),inactive
6,CCCCC(=O)CC,active
7,CCCC(=O)C(C)CC (stereo not given),inactive
8,CCCCCCCC1CCCC(=O)O1 (stereo not given),inactive
9,CCOc1ccc2ccccc2c1,active
10,O=C1Cc2ccccc2O1,inactive
11,COc1nccnc1C(C)C,inactive
12,C=Cc1ccc(OCCCCOc2ccc(C=C)cc2)cc1,inactive
13,COc1nccnc1CC(C)C,inactive
14,CCCCCCCCCS,active
15,CCC(=O)C(C)S (stereo not given),inactive
16,CCC(C)C(=O)OC (stereo not given),inactive
17,CCc1ccc(O)c(OC)c1,inactive
